Laboratory results reported in ChEMBL document CHEMBL5325402, “Exploration of novel hexahydropyrrolo[1,2-e]imidazol-1-one derivatives as antiviral agents against ZIKV and USUV” (Eur J Med Chem, 2023).
≈ marks a conversion by molar mass, not a printed value. Where “and” joins values, the source holds several entries; their conditions need not be identical. Equal entries are not always repeated. Calls of active or inactive are those of the source. No cut-off for these calls is given here.

Assays:
Usutu virus [1] = assay: Antiviral activity against USUV 3345 isolate Arb276 infected in African green monkey Vero cells assessed as viral growth inhibition at 11 to 100 uM pretreated with virus for 1 hr followed by infection of cells with compound treated-virus for 20 hrs by focus reduction assay; type: functional, organism-based; settings: dose 11-100 µM, time 21.0 hrs
How it was run: (§1)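 Screening focus reduction assay. Vero cells were seeded 1.2 × 10^4/well. ZIKV MR766 or USUV (MOI 0.02) was preincubated 1 h at 37 °C with 100, 33 or 11 μM compound, then added to cells for 30 h (ZIKV) or 20 h (USUV). Cells were fixed in acetone-methanol and immunostained with anti-flavivirus E 4G2 plus a peroxidase secondary. Foci counted microscopically; % infection versus DMSO-matched untreated wells. Medium contained 2% FBS.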

Zika virus [2] = assay: Antiviral activity against ZIKV MR766 infected in African green monkey Vero cells assessed as viral growth inhibition at 11 to 100 uM pretreated with virus for 1 hr followed by infection of cells with compound treated-virus for 30 hrs by focus reduction assay; type: functional, organism-based; settings: dose 11-100 µM, time 31.0 hrs; how it was run: as §1
Zika virus [3] = assay: Antiviral activity against ZIKV MR766 infected in human A549 cells assessed as reduction in viral replication pretreated with virus for 1 hr followed by infection of cells with compound treated-virus for 30 hrs by focus reduction assay; type: functional, organism-based
How it was run: (§2)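 Dose-response: serial dilutions (100 to 0.13 μM) preincubated 1 h at 37 °C with virus (MOI 0.02), then added to cells for 20 h (USUV) or 30 h (ZIKV) in 2% FBS DMEM. Cells per well: Vero 1.2 × 10^4, A549 1.3 × 10^4, Huh7 1.6 × 10^4. Foci immunostained and counted. EC50/EC90 fitted by variable-slope sigmoidal curve, mean of three independent experiments.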

Usutu virus [4] = assay: Antiviral activity against USUV 3345 isolate Arb276 infected in human Huh-7 cells assessed as reduction in viral replication pretreated with virus for 1 hr followed by infection of cells with compound treated-virus for 20 hrs by focus reduction assay; type: functional, organism-based; settings: Usutu virus, 3345, Huh-7; how it was run: as §2
[5] = Cytotoxicity against African green monkey Vero cells infected with USUV 3345 isolate Arb276 pretreated with virus for 1 hr followed by infection of cells with compound treated-virus for 20 hrs by MTS assay; type: toxicity, cell-based; settings: chlorocebus sabaeus
How it was run: (§3)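 MTS viability assay. Cells were treated under the same conditions as the antiviral assays. Absorbance was expressed as % of medium-only cells, and CC50 was derived from the curve. Seeding densities were 1.2 × 10^4/well for Vero, 1.3 × 10^4/well for A549 and 1.6 × 10^4/well for Huh7. DMEM with 2% FBS.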

Usutu virus [6] = assay: Antiviral activity against USUV 3345 isolate Arb276 infected in African green monkey Vero cells assessed as reduction in viral replication pretreated with virus for 1 hr followed by infection of cells with compound treated-virus for 20 hrs by focus reduction assay; type: functional, organism-based
[7] = Cytotoxicity against human A549 cells infected with ZIKV MR766 pretreated with virus for 1 hr followed by infection of cells with compound treated-virus for 30 hrs by MTS assay; type: toxicity, cell-based; how it was run: as §3
[8] = Cytotoxicity against human A549 cells infected with USUV 3345 isolate Arb276 pretreated with virus for 1 hr followed by infection of cells with compound treated-virus for 20 hrs by MTS assay; type: toxicity, cell-based; how it was run: as §3
[9] = Cytotoxicity against human Huh-7 cells infected with USUV 3345 isolate Arb276 pretreated with virus for 1 hr followed by infection of cells with compound treated-virus for 20 hrs by MTS assay; type: toxicity, cell-based; how it was run: as §3
[10] = Cytotoxicity against human Huh-7 cells infected with ZIKV MR766 pretreated with virus for 1 hr followed by infection of cells with compound treated-virus for 30 hrs by MTS assay; type: toxicity, cell-based; how it was run: as §3
Zika virus [11] = assay: Antiviral activity against ZIKV MR766 infected in human Huh-7 cells assessed as reduction in viral replication pretreated with virus for 1 hr followed by infection of cells with compound treated-virus for 30 hrs by focus reduction assay; type: functional, organism-based; how it was run: as §2
Zika virus [12] = assay: Antiviral activity against ZIKV MR766 infected in African green monkey Vero cells assessed as reduction in viral replication pretreated with virus for 1 hr followed by infection of cells with compound treated-virus for 30 hrs by focus reduction assay; type: functional, organism-based
Usutu virus [13] = assay: Antiviral activity against USUV 3345 isolate Arb276 infected in human A549 cells assessed as reduction in viral replication pretreated with virus for 1 hr followed by infection of cells with compound treated-virus for 20 hrs by focus reduction assay; type: functional, organism-based; settings: Usutu virus, 3345, A549; how it was run: as §2
[14] = Cytotoxicity against African green monkey Vero cells infected with ZIKV MR766 pretreated with virus for 1 hr followed by infection of cells with compound treated-virus for 30 hrs by MTS assay; type: toxicity, cell-based; settings: chlorocebus sabaeus; how it was run: as §3
[15] = Solubility in DMSO at 25 degreeC; type: physicochemical
[16] = Aqueous solubility in deionized water containing 1.38% DMSO; type: physicochemical
[17] = Solubility in i-propanol at 25 degreeC; type: physicochemical
Usutu virus [18] = assay: Antiviral activity against USUV 3345 isolate Arb276 infected in African green monkey Vero cells assessed as viral growth inhibition at 33 uM pretreated with virus for 1 hr followed by infection of cells with compound treated-virus for 20 hrs by focus reduction assay relative to control; type: functional; settings: Usutu virus, 3345, Vero, time 21 hrs
How it was run: (§4)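 Virus (MOI 0.02) preincubated with compound 1 h at 37 °C, then mixture put on Vero cells (1.2 × 10^4/well, seeded the day before) in DMEM with 2% FBS for 30 h (ZIKV) or 20 h (USUV) at 37 °C. Fixed in cold acetone-methanol, foci immunostained with anti-flavivirus E 4G2 antibody and counted. % infection is relative to DMSO-treated wells. Screen used 100, 33 and 11 μM.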

Zika virus [19] = assay: Antiviral activity against ZIKV MR766 infected in African green monkey Vero cells assessed as viral growth inhibition at 33 uM pretreated with virus for 1 hr followed by infection of cells with compound treated-virus for 30 hrs by focus reduction assay relative to control; type: functional; settings: time 31 hrs; how it was run: as §4
[20] = Cytotoxicity against African green monkey Vero cells infected with ZIKV HPF2013 pretreated with virus for 1 hr followed by infection of cells with compound treated-virus for 30 hrs by MTS assay; type: toxicity, cell-based; settings: chlorocebus sabaeus; how it was run: as §3
[21] = Selectivity index, ratio of CC50 for African green monkey Vero cells infected with ZIKV HPF2013 to EC50 for ZIKV HPF2013 infected in African green monkey Vero cells; type: toxicity, cell-based; settings: read-out: Ratio CC50/EC50
[22] = Selectivity index, ratio of CC50 for African green monkey Vero cells infected with ZIKV MR766 to EC50 for ZIKV MR766 infected in African green monkey Vero cells; type: toxicity, cell-based; settings: read-out: Ratio CC50/EC50
Zika virus [23] = assay: Antiviral activity against ZIKV HPF2013 infected in African green monkey Vero cells assessed as reduction in viral replication pretreated with virus for 1 hr followed by infection of cells with compound treated-virus for 30 hrs by focus reduction assay; type: functional, organism-based
[24] = Selectivity index, ratio of CC50 for African green monkey Vero cells infected with USUV 3345 isolate Arb276 to EC50 for USUV 3345 isolate Arb276 infected in African green monkey Vero cells; type: toxicity, cell-based; settings: read-out: Ratio CC50/EC50

## COc1ccc(C[C@H]2N(Nc3ccc([N+](=O)[O-])cc3)C(=O)[C@@H]3CCCN32)cc1OC
Usutu virus [1]
  Activity: inactive
Zika virus [2]
  Activity: inactive

## O=C1[C@@H]2CCCN2[C@@H](c2ccc(O)c(O)c2)N1c1ccc([N+](=O)[O-])cc1
Usutu virus [1]
  Activity: inactive
Zika virus [2]
  Activity: inactive

## O=C1[C@@H]2CCCN2[C@@H](c2cccc(O)c2)N1c1ccc([N+](=O)[O-])cc1
Usutu virus [1]
  Activity: inactive
Zika virus [2]
  Activity: inactive

## CCN(CC)CCCC(C)Nc1ccnc2cc(Cl)ccc12 (stereo unspecified) [CHLOROQUINE]
Zika virus [3]
  EC50: 5.99 µM
Zika virus [3]; time 31 hrs
  EC90: 50.3 µM
Usutu virus [4]
  EC50: 4.82 µM
Usutu virus [4]; time 21 hrs
  EC90: 11.8 µM
[5]
  CC50 at 21 h: 115 µM
Usutu virus [6]; Usutu virus, 3345, Vero
  EC50: 8.3 µM
Usutu virus [6]; Usutu virus, 3345, Vero, time 21 hrs
  EC90: 28.2 µM
[7]
  CC50 at 31 h: 80.5 µM
[8]
  CC50 at 21 h: 144 µM
[9]
  CC50 at 21 h: 75.5 µM
[10]
  CC50 at 31 h: 58.5 µM
Zika virus [11]; MR766, Huh-7
  EC50: 0.95 µM
Zika virus [11]; MR766, Huh-7, time 31 hrs
  EC90: 2.36 µM
Zika virus [12]
  EC50: 1.53 µM
Zika virus [12]; time 31 hrs
  EC90: 5.77 µM
Usutu virus [13]
  EC50: 4.24 µM
Usutu virus [13]; time 21 hrs
  EC90: 60.1 µM
[14]
  CC50 at 31 h: 136 µM

## COc1cc([C@H]2N(c3ccc([N+](=O)[O-])cc3)C(=O)[C@@H]3CCCN32)ccc1O
[15]
  solubility: 37500 µg/mL (≈ 102 mM)
[16]
  solubility: 518 µg/mL (≈ 1.4 mM)
[17]
  solubility: 1170 µg/mL (≈ 3.17 mM)

## COc1ccc([C@H]2N(c3ccc([N+](=O)[O-])cc3)C(=O)[C@@H]3CCCN32)cc1OC
Usutu virus [1]
  Activity: inactive
Zika virus [2]
  Activity: inactive

## O=C1[C@@H]2CCCN2[C@@H](c2ccco2)N1Nc1ccc([N+](=O)[O-])cc1
Usutu virus [1]
  Activity: inactive
Zika virus [2]
  Activity: inactive

## COc1ccc(C[C@H]2N(c3ccc([N+](=O)[O-])cc3)C(=O)[C@@H]3CCCN32)cc1O
Usutu virus [1]
  Activity: inactive
Zika virus [2]
  Activity: inactive

## COc1cc([C@H]2N(Nc3ccccc3)C(=O)[C@@H]3CCCN32)ccc1O
Usutu virus [18]
  inhibition at 33 µM: < 50%
Zika virus [19]
  inhibition at 33 µM: < 50%

## C=C1/C(=C\C=C2/CCC[C@]3(C)[C@@H]([C@H](C)/C=C/C=C/C(O)(CC)CC)CC[C@@H]23)C[C@@H](O)C[C@@H]1O [SEOCALCITOL]
[5]
  CC50 at 21 h: 11.9 µM
Usutu virus [6]; vero
  EC50: 2.13 µM and 9.94 µM
[20]
  CC50 at 31 h: 11 µM
[21]
  selectivity ratio: 3.9
[22]
  selectivity ratio: 1.5
Zika virus [23]
  EC50: 2.83 µM
[24]
  selectivity ratio: 6
Zika virus [12]
  EC50: 7.51 µM
[14]
  CC50 at 31 h: 11 µM

## O=C1[C@@H]2CCCN2[C@@H](c2ccco2)N1Nc1ccccc1
Usutu virus [18]
  inhibition at 33 µM: < 50%
Zika virus [19]
  inhibition at 33 µM: < 50%

## COc1cc([C@H]2N(Nc3ccc([N+](=O)[O-])cc3)C(=O)[C@@H]3CCCN32)ccc1O
Usutu virus [1]
  Activity: inactive
Zika virus [2]
  Activity: inactive

## COc1cc(C[C@H]2N(c3ccc([N+](=O)[O-])cc3)C(=O)[C@@H]3CCCN32)ccc1O
Usutu virus [1]
  Activity: inactive
Zika virus [2]
  Activity: inactive

## O=C1[C@@H]2CCCN2[C@@H](Cc2ccc(O)cc2)N1c1ccc([N+](=O)[O-])cc1
Usutu virus [1]
  Activity: inactive
Zika virus [2]
  Activity: inactive

## COc1ccc([C@H]2N(c3ccc([N+](=O)[O-])cc3)C(=O)[C@@H]3CCCN32)cc1O
Usutu virus [1]
  Activity: inactive
Zika virus [2]
  Activity: inactive

## O=C1[C@@H]2CCCN2[C@@H](Cc2ccc(O)c(O)c2)N1c1ccc([N+](=O)[O-])cc1
Usutu virus [1]
  Activity: inactive
Zika virus [2]
  Activity: inactive
